Results on four compounds are retold here after paper PMC9214849 (Chemical Science, 2022).

Data set [1] has as its system Candida albicans, Escherichia coli, Enterococcus faecalis, and Staphylococcus epidermidis. The conditions noted are these: ref 41,42 (Aβ); 43 (hIAPP); 44,45 (GNNQQNY); 46 (KLVFFGAIL); cited from earlier work.
The target of data set [2] is T1, human calcitonin1-32 (hCT) (Homo sapiens, UniProt P01258).
T1 sequence (P01258 85-116): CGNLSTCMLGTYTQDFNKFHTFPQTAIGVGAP
Kind of data set: AFM morphology of aggregates, hCT. The data set is classed as biochemical. The conditions noted are these: pure hCT 20 μM, 24 h. Put shortly: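 AFM imaging of samples taken at different time points of the ThT kinetics runs. hCT at 20 μM was incubated alone or with 5–20 μM test defensin at 37 °C. Fibril heights and lengths were measured from the images.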

Data set [3] deals with SH-SY5Y cells. As to the kind of experiment: LDH cytotoxicity, SH-SY5Y. The note with it: pure amyloid 20 μM, 24 h; % of positive control. The data set is classed as cell-based, human.
The test system of data set [4] is SH-SY5Y cells. As to the kind of experiment: MTT cell viability, SH-SY5Y. It is filed as cell-based, human. The note with it: pure amyloid 20 μM, 24 h.
Data set [5] addresses T1, human calcitonin1-32 (hCT). Kind of data set: CD secondary structure, hCT. It is filed as biochemical. The conditions noted are these: pure 20 μM, 10 mM sodium phosphate pH 7.4, 37 °C, 24–72 h, BeStSel. The procedure, abridged: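 Aβ, hIAPP or hCT at 20 μM, alone or co-incubated with test defensin at 37 °C. Circular dichroism spectra were deconvoluted with BestSel into secondary-structure fractions, including β-structure content.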

Data set [6] concerns the target human islet amyloid polypeptide1-37 (hIAPP) (Homo sapiens, UniProt P10997). As to the kind of experiment: CD secondary structure, hIAPP. It is filed as biochemical. The conditions noted are these: pure 20 μM, 10 mM sodium phosphate pH 7.4, 37 °C, 24–72 h, BeStSel. The procedure, abridged:
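Samples held 20 μM hIAPP with 0, 5 or 20 μM defensin. Circular dichroism spectra were recorded on the aggregates. Secondary-structure fractions, including β-structure content, were fitted from the spectra with BestSel.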

The subject of the next data set is Escherichia coli. The conditions noted are these: cited from earlier work.
Data set [7] deals with RIN-m5F cells. Kind of data set: MTT cell viability, RIN-m5F. It is filed as cell-based, rat. The conditions noted are these: pure amyloid 20 μM, 24 h.
The next data set deals with Staphylococcus aureus. The conditions noted are these: cited from earlier work.
The test system of data set [8] is RIN-m5F cells. Kind of data set: LDH cytotoxicity, RIN-m5F. It is filed as cell-based, rat. The note with it: pure amyloid 20 μM, 24 h; % of positive control.

Sequence of human islet amyloid polypeptide1-37 (hIAPP) (P10997 34-70): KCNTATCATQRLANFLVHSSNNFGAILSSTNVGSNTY

Consider KLVFFGAIL, for which the “antibacterial and antifungal activities” value in data set [1] is “antibacterial and antifungal activities”.
Take `CC[C@H](C)[C@H](NC(=O)[C@H](C)NC(=O)[C@@H](NC(=O)[C@H](CCC(N)=O)NC(=O)[C@@H]1CCCN1C(=O)[C@H](Cc1ccccc1)NC(=O)[C@@H](NC(=O)[C@H](Cc1c[nH]cn1)NC(=O)[C@H](Cc1ccccc1)NC(=O)[C@H](CCCCN)NC(=O)[C@H](CC(N)=O)NC(=O)[C@H](Cc1ccccc1)NC(=O)[C@H](CC(=O)O)NC(=O)[C@H](CCC(N)=O)NC(=O)[C@@H](NC(=O)[C@H](Cc1ccc(O)cc1)NC(=O)[C@@H](NC(=O)CNC(=O)[C@H](CC(C)C)NC(=O)[C@H](CCSC)NC(=O)[C@@H]1CSSC[C@H](N)C(=O)NCC(=O)N[C@@H](CC(N)=O)C(=O)N[C@@H](CC(C)C)C(=O)N[C@@H](CO)C(=O)N[C@@H]([C@@H](C)O)C(=O)N1)[C@@H](C)O)[C@@H](C)O)[C@@H](C)O)[C@@H](C)O)C(=O)NCC(=O)N[C@H](C(=O)NCC(=O)N[C@@H](C)C(=O)N1CCC[C@H]1C(N)=O)C(C)C` [hCT]: the “average height of fibrils” value in data set [2] was 16 nm. In addition, in data set [2] (N up to 40), the “average length of fibrils” value turned out to be 477 nm. The cell toxicity in the data set on SH-SY5Y cells [3] is recorded as 35%. For the same compound, the cell viability in the data set on SH-SY5Y cells [4] was 67%. In addition, the β-structure content in data set [5] was determined as 56.4%.
For GNNQQNY, in data set [1], the “antibacterial and antifungal activities” value was “antibacterial and antifungal activities”.
On to `CC[C@H](C)[C@H](NC(=O)[C@H](C)NC(=O)CNC(=O)[C@H](Cc1ccccc1)NC(=O)[C@H](CC(N)=O)NC(=O)[C@H](CC(N)=O)NC(=O)[C@H](CO)NC(=O)[C@H](CO)NC(=O)[C@H](Cc1c[nH]cn1)NC(=O)[C@@H](NC(=O)[C@H](CC(C)C)NC(=O)[C@H](Cc1ccccc1)NC(=O)[C@H](CC(N)=O)NC(=O)[C@H](C)NC(=O)[C@H](CC(C)C)NC(=O)[C@H](CCCNC(=N)N)NC(=O)[C@H](CCC(N)=O)NC(=O)[C@@H](NC(=O)[C@H](C)NC(=O)[C@@H]1CSSC[C@H](NC(=O)[C@@H](N)CCCCN)C(=O)N[C@@H](CC(N)=O)C(=O)N[C@@H]([C@@H](C)O)C(=O)N[C@@H](C)C(=O)N[C@@H]([C@@H](C)O)C(=O)N1)[C@@H](C)O)C(C)C)C(=O)N[C@@H](CC(C)C)C(=O)N[C@@H](CO)C(=O)N[C@@H](CO)C(=O)N[C@H](C(=O)N[C@@H](CC(N)=O)C(=O)N[C@H](C(=O)NCC(=O)N[C@@H](CO)C(=O)N[C@@H](CC(N)=O)C(=O)N[C@H](C(=O)N[C@@H](Cc1ccc(O)cc1)C(N)=O)[C@@H](C)O)C(C)C)[C@@H](C)O` [hIAPP], for which the β-structure content in [6] was determined as 48.5%. Further, the bacteria growth result in the data set on Escherichia coli is “hinder Staphylococcus aureus and Escherichia coli bacteria growth”; with Staphylococcus aureus, “hinder Staphylococcus aureus and Escherichia coli bacteria growth”. Besides, in the data set with RIN-m5F cells [7], the cell viability came to 55%. In addition, the “antibacterial and antifungal activities” value in data set [1] was “antibacterial and antifungal activities”. The same compound came in with a cell toxicity with RIN-m5F cells [8] of 25%.
